Test results from ChEMBL document CHEMBL1143898, “Synthesis and study of antiviral and anti-radical properties of aminophenol derivatives” (Bioorg Med Chem Lett, 2008).
The source made the active and inactive calls.

Legend:
[1] = test system: Human alphaherpesvirus 1; assay: Antiviral activity against HSV1-induced cytopathic effect in human rhabdomyosarcoma cells assessed as suppression of viral replication; format: functional, organism-based
Summary of the method: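 HSV-1 infected human rhabdomyosarcoma (RD) cell culture; cytopathic effect based method. Compound predissolved in 10% ethanol, then twofold dilutions made in maintenance medium 199. Criterion: reduction of virus titer relative to untreated infected control; concentrations suppressing virus replication by 50% and 90% calculated (EC50, EC90).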

[2] = Cytotoxicity against human rhabdomyosarcoma cells assessed as maximum non-toxic concentrations after 72 hrs; format: functional
Summary of the method: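 Non-infected RD cell cultures exposed to compound for 72 h; maximum non-toxic concentration determined.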

[3] = test system: Peritoneal macrophage cell; assay: Inhibition of zymosan-stimulated ROS production in rat peritoneal macrophages; format: functional, cell-based
Summary of the method: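 ROS generation measured by luminol-dependent chemiluminescence with and without compound; EC50 and EC90 taken as concentrations lowering luminescence intensity by 50% and 90%.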

CC(C)(C)c1cc(Nc2ccccc2)c(O)c(C(C)(C)C)c1 showed an EC50 [1] of 23 µM, an EC90 [1] of 169 µM and an Activity [2] of 336.7 µM. The EC50 [3] was 9.8 µM.

Compound COc1c(NC(C)=O)cc(C(C)(C)C)cc1C(C)(C)C has an EC50 [1] of 798 µM, an EC90 [1] of 1960 µM and an Activity [2] of 1444 µM.

CCCC(=O)Nc1cc(C(C)(C)C)cc(C(C)(C)C)c1O showed an EC50 [1] of 8.6 µM, an EC90 [1] of 14.1 µM and an Activity [2] of 686.2 µM. The Activity [3] was “inactive”.

With CCC(=O)Nc1cc(C(C)(C)C)cc(C(C)(C)C)c1O the EC50 [1] was 38.2 µM, the EC90 [1] was 64.5 µM and the Activity [2] was 720.9 µM. The Activity [3] was “inactive”.

In the case of CC(=O)Nc1cc(C(C)(C)C)cc(C(C)(C)C)c1O, the EC50 [1] is reported as 8.5 µM, the EC90 [1] is reported as 14.8 µM and the Activity [2] is reported as 379.7 µM. For the same compound, the Activity [3] was “inactive”.

With CC(C)(C)c1cc(N)c(O)c(C(C)(C)C)c1 the EC50 [1] was 87.3 µM, the EC90 [1] was 288 µM and the Activity [2] was 113.2 µM. The EC50 [3] was 0.06 µM.

For COc1c(Nc2ccccc2)cc(C(C)(C)C)cc1C(C)(C)C, the EC50 [1] was 255 µM, the EC90 [1] was 624 µM and the Activity [2] was 722 µM. The Activity [3] was “inactive”.
